High-throughput results (PubChem)
RAD52 anneal inh – RAD52 (human) annealing inhibition; recombinant RAD52 DNA annealing, FRET fluorescence; inhibition, % at 18.7 µM; 0.46% of 360,000 active;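 active = every replicate showing at least 50% inhibition; inconclusive = mean inhibition at least 50% but not in every replicate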
S100A4 MyoIIA – inhibitors of human S100A4 binding to myosin IIA peptide | P26447 | S100A4/TAMRA-MyoIIA peptide fluorescence polarization | 0.14% of 360,000 active | inhibition, % at 10.7 µM;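 active = mean inhibition of at least 70% across replicates, with every replicate also reaching that level; inconclusive = mean inhibition reaches 70% but some replicates fall short; inactive = mean inhibition below 70%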
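incubation = readout 5 min after mixing, signal stable up to 60 min | system = S100A4 monomer protein | buffer or medium = HEPES pH 7.2 with CaCl2, KCl, NaCl, DTT, Triton | benchmarks = neutral control DMSO, positive control TFP | also added = fluorescent myosin IIA peptide, 5 nM | compound dosing = one concentration per compound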
INS-1E GSIS act – GLuc luminescence reporter in INS-1E cells, primary screen for activators of glucose-dependent secretion of insulin. activation, % at 16.6 µM. INS-1E GLuc reporter insulin secretion, 2-3 h. 0.61% of 370,000 active;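 active = lowest replicate activation of at least 40%, so every replicate reaches that level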
MLL AF4-AF9 inh – blocks AF4 peptide binding to human AF9; 0.47% of 350,000 active; inhibition, % at 10 µM; AlphaScreen, biotin-AF4 peptide binding to FLAG-AF9; P42568;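 active = every replicate reaching a set inhibition limit, whatever the replicate mean, cut at about 25% in these data; inconclusive = mean inhibition reaches that limit but some replicates miss it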
ERAP1 inh – inhibitors of human ERAP1 aminopeptidase | recombinant ERAP1, Leu-AMC fluorescence, 60 min | inhibition, % at 10.7 µM | AID 652197 | Q9NZ08 | 0.15% of 340,000 active;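 active = mean replicate inhibition of at least 30%, or all replicates individually reaching that 30% level; inactive = mean below 30% and not every replicate reaching it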
Target sequence (Q9NZ08 whole entry, looked up): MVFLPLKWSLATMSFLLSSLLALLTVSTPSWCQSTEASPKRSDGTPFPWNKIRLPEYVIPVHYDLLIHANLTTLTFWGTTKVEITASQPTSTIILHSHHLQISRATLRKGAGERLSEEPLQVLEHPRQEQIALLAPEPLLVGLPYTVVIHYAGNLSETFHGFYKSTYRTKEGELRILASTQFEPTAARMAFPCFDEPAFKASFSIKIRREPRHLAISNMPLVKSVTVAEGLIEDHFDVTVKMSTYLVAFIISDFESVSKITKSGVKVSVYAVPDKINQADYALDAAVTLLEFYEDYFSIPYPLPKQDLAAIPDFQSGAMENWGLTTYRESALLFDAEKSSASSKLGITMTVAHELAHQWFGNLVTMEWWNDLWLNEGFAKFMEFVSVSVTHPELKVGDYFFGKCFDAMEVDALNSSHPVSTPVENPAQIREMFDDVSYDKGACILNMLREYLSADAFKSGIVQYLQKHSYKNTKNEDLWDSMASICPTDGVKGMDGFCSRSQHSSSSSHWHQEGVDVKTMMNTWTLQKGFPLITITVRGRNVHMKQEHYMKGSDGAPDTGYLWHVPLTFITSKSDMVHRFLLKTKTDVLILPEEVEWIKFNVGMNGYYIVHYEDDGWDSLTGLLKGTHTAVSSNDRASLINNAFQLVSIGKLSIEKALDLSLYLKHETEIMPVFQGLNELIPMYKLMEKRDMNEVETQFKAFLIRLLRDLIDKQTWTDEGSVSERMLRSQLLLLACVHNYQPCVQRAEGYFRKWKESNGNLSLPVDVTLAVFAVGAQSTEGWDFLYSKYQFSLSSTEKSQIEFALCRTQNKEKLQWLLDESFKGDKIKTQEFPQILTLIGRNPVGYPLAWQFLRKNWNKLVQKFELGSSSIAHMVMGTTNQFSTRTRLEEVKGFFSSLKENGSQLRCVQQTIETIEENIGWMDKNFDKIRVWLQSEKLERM
RAD52 DNA ctr – DNA binding artifact in RAD52 counter-screen | 8% of 1,000 active | AC50, µM | shares compounds with RAD52 anneal inh | Salmon sperm DNA/acridine orange FP displacement;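 active = fitted half-maximal concentration for signal loss at or below twice the highest dose tested, in every separate run, actives reach about 64 µM in these data; inconclusive = runs disagree, or flat partial signal loss, or poor fit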
Large screens that a line does not name were inactive (follow-up assays come after a bar, where shown); ! = a repeat was not active. Hits are enriched below; roughly 1.5% of the tested compounds scored in any of these assays.

CCOC(=O)c1oc2ccccc2c1NC(=O)CN1CCN(C)CC1	none (no result: MLL AF4-AF9 inh)
C#CCOCCOCCOCCNc1nc(N2CCN(C(=O)Cn3cc(CCCN=C(N)N)nn3)CC2)nc(N2CCN(C(=O)[C@H](CCCCN)n3cc(CCCC)nn3)CC2)n1	RAD52 anneal inh 51 | RAD52 DNA ctr inactive
CNS(=O)(=O)c1cccc(C(=O)OCc2csc(-c3ccccc3)n2)c1	none (no result: RAD52 anneal inh, S100A4 MyoIIA, MLL AF4-AF9 inh, ERAP1 inh)
CN(C)CCCNc1ncnc2oc(-c3ccccc3)c(-c3ccccc3)c12	none | RAD52 DNA ctr inactive
CN(C)CCCNc1nc2cc(-c3cncnc3)sc2c(=O)n1C	none
CO[C@H]1CC[C@H]2CCOc3c(C#N)cccc3C(=O)N(C)C[C@@H](C)C(=O)N(C)C[C@H]1O2	none
COc1ccc(/C=C2\Sc3ccc(C(=O)NCCCN4CCCC4)cc3N(C)C2=O)cc1OC	RAD52 anneal inh 66 | RAD52 DNA ctr inactive
C#CCOCCOCCOCCNc1nc(N2CCN(C(=O)C([C@@H](C)O)n3cc([C@@H](N)CCCCN)nn3)CC2)nc(N2CCN(C(=O)[C@H](CCCCN)n3cc([C@@H](N)[C@H](C)CC)nn3)CC2)n1 (stereo not given in full)	RAD52 anneal inh 72, MLL AF4-AF9 inh 59 | RAD52 DNA ctr inactive
C[C@H]1CN([C@@H](C)CO)C(=O)c2cc(NC(=O)c3ccncc3)ccc2O[C@@H]1CN(C)Cc1ccc(-c2ccccc2)cc1	none
COc1ccc2c3c([nH]c2c1)[C@@H](CO)N(CC1CCOCC1)CC31CN(C(=O)c2ccc(F)cc2)C1	none
O=C(Nc1ccccc1)N1CC(=O)N2[C@H](CO)[C@@H](c3ccc(-c4ccc(F)cc4)cc3)[C@@H]2C1	none (no result: RAD52 anneal inh, S100A4 MyoIIA, MLL AF4-AF9 inh, ERAP1 inh)
O=C1/C(=C\c2ccccc2)CN(C(=O)CCN2CCCCC2)C/C1=C/c1ccccc1	RAD52 anneal inh 55 | RAD52 DNA ctr inactive
CCN1CCN(Cc2ccc(NC(=O)c3ccc(C)c(NC(=O)N4CCNC4=O)c3)cc2C(F)(F)F)CC1	none
O=C1NCCOCc2cn(nn2)CC[C@H]1Cc1ccccc1	none (no result: RAD52 anneal inh, S100A4 MyoIIA, MLL AF4-AF9 inh, ERAP1 inh)
C[C@@H]1CN([C@H](C)CO)C(=O)c2cc(C#CC(C)(C)O)cnc2O[C@H]1CN(C)Cc1ccccn1	none
OC(CNCCc1ccc(Cl)cc1)COc1ccc2ccccc2c1 (stereo not given)	RAD52 anneal inh 53 | RAD52 DNA ctr inactive
C[C@@H]1CN(C)C(=O)c2cccc(N(C)C)c2O[C@@H]1CN(C)S(C)(=O)=O	none (no result: RAD52 anneal inh, S100A4 MyoIIA, MLL AF4-AF9 inh, ERAP1 inh)
c1ncc(-c2ccc(C3[C@@H]4CN(Cc5cocn5)C[C@H]3N4)cc2)cn1 (stereo not given in full)	none
CN(C)CCCN1C(=O)c2cccc3cccc(c23)C1=O	RAD52 anneal inh 58.5 | RAD52 DNA ctr inactive
NCCOc1ccccc1OCCN	RAD52 anneal inh 58 | RAD52 DNA ctr inactive
CC(C)NC(=O)Nc1ccc2c(c1)C(=O)N(C)C[C@H](C)[C@@H](CN(C)C(=O)NC(C)C)O2	none (no result: RAD52 anneal inh, S100A4 MyoIIA, MLL AF4-AF9 inh, ERAP1 inh)
CCN(CC)CCC(=O)N1C/C(=C/c2ccccc2)C(=O)/C(=C\c2ccccc2)C1	none
C#CCOCCOCCOCCNc1nc(N2CCN(C(=O)[C@H](CCCCN)n3cc(CN)nn3)CC2)nc(N2CCN(C(=O)[C@H](CCC(=O)O)n3cc([C@@H](N)CCCCN)nn3)CC2)n1	RAD52 anneal inh 61, MLL AF4-AF9 inh 74 (no result: ERAP1 inh) | RAD52 DNA ctr inactive
Cc1ccc(-c2csc(NC(=O)CSc3nc4ccccc4c(=O)n3CCCN(C)C)n2)cc1	RAD52 anneal inh 91, MLL AF4-AF9 inh 36 | RAD52 DNA ctr inactive
O=C(/C=C1\SC(=O)N(CC(=O)Nc2ccc(Cl)cc2)C1=O)Nc1ccc(F)cc1	none
CN(C)CCCn1c2c3ccccc3ccc2c2oc(=O)c3ccccc3c21	RAD52 anneal inh 64, INS-1E GSIS act 80 | RAD52 DNA ctr inactive
CCOc1ccc2nc(N(CCCN(C)C)C(=O)c3ccc(S(=O)(=O)N4CCc5ccccc5C4)cc3)sc2c1	RAD52 anneal inh 59 | RAD52 DNA ctr inactive
CCN1CCN(Cc2ccc(NC(=O)c3ccc(C)c(NC(=O)c4cccc5[nH]ccc45)c3)cc2C(F)(F)F)CC1	RAD52 anneal inh 89! | RAD52 DNA ctr inactive
COc1cccc(NC(=O)CSc2nc3c(sc4ccccc43)c(=O)n2CCN(C)C)c1	RAD52 anneal inh 74 | RAD52 DNA ctr inactive
CN(C(=O)CSc1nnc(-c2ccncc2)n1-c1ccccc1)C1CCS(=O)(=O)C1 (stereo not given)	none
CCN1CCN(c2ccc(NC(=O)c3cc4ccccc4cc3OC)cc2C)CC1	RAD52 anneal inh 83 | RAD52 DNA ctr inactive
Cc1ccc(S(=O)(=O)C2(S(=O)(=O)c3ccc(C)cc3)CC2)cc1	none (no result: ERAP1 inh)
C=CC[N@@+]12CC[C@]34c5ccccc5N5/C=C6\C7N(/C=C(\C53)[C@@H](C[C@@H]41)/C(=C/CO)C2)c1ccccc1[C@@]71CC[N@@+]2(CC=C)C/C(=C\CO)[C@@H]6C[C@@H]12 (stereo not given in full)	RAD52 anneal inh 69 | RAD52 DNA ctr inactive
